≈ marks a conversion by molar mass, not a printed value. Calls of active or inactive are those of the source. The rule behind the calls is not given here.

Experiment [1] deals with Yarrowia lipolytica. Kind of experiment: Antimicrobial activity against Yarrowia lipolytica after 48 hrs. The experiment is classed as functional. In a few lines:
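Broth dilution MIC per DIN 58940-84. Log-phase Y. lipolytica in yeast extract/peptone/glucose medium, counted against a 0.5 McFarland standard (A570) and seeded at 50,000 CFU/mL in 2 mL wells. Compounds added from ethanol; final concentrations 2 to 0.06125 µg/mL unless otherwise stated. Plates incubated 48 ± 2 h at 28 °C. MIC is the lowest concentration with no visible growth.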

For experiment [2], the target named is T1, Sterol 24-C-methyltransferase (Yarrowia lipolytica) (UniProt Q6C2D9).
T1 sequence (whole entry): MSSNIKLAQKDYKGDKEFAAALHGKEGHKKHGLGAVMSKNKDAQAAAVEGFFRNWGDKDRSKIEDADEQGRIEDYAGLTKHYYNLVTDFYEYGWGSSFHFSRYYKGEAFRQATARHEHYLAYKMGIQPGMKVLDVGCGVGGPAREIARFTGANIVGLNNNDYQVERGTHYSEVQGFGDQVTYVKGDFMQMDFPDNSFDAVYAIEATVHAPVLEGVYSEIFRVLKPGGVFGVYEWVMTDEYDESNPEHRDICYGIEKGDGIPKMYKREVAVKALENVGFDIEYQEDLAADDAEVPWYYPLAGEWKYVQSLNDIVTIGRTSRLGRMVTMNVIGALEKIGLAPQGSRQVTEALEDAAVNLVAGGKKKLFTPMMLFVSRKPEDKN
Kind of experiment: Inhibition of Yarrowia lipolytica 24-SMT assessed as cholesta-7,24-dien-3-trimethylsilyl derivative at 0.2 ug/mL after 48 hrs by GC-MS analysis relative to untreated control. Details: scale not given: the % may be the effect or the level left. Put shortly: (§1)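 Whole-cell sterol profiling. Y. lipolytica at 50,000 CFU/mL was exposed to compounds added from ethanol for 48 ± 2 h at 28 °C, and the MIC/2 and/or MIC/4 wells were used. Cells were pelleted and PBS-washed, then saponified in 1 M NaOH at 70 °C for 1 h. Sterols were extracted into TBME with a cholesterol internal standard and silylated to TMS ethers. GC-MS full scan, with each sterol given as % of total integrated quantifier-ion area.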

Experiment [3] has as its target T1, Sterol 24-C-methyltransferase (Yarrowia lipolytica). As to the kind of experiment: Inhibition of Yarrowia lipolytica 24-SMT assessed as dehydroergosterol-3-trimethylsilyl derivative at 0.2 ug/mL after 48 hrs by GC-MS analysis relative to untreated control. Details: scale not given: the % may be the effect or the level left. Put shortly: as §1
Experiment [4] shares this target. As to the kind of experiment: Inhibition of Yarrowia lipolytica 24-SMT assessed as ergosterol-3-trimethylsilyl derivative level at 0.2 ug/mL after 48 hrs by GC-MS analysis relative to untreated control. Details: scale not given: the % may be the effect or the level left. In a few lines: as §1
Experiment [5] has the same target. Kind of experiment: Inhibition of Yarrowia lipolytica 24-SMT assessed as 5-dehydroepisterol-3-trimethylsilyl derivative at 0.2 ug/mL after 48 hrs by GC-MS analysis relative to untreated control. Details: scale not given: the % may be the effect or the level left. Put shortly:
as §1

Experiment [6] has the same target. As to the kind of experiment: Inhibition of Yarrowia lipolytica 24-SMT assessed as cholesta-5,7,24-trien-3-trimethylsilyl derivative at 0.2 ug/mL after 48 hrs by GC-MS analysis relative to untreated control. Details: scale not given: the % may be the effect or the level left. Put shortly:
as §1

For experiment [7] the target is unchanged. As to the kind of experiment: Inhibition of Yarrowia lipolytica 24-SMT assessed as cholesta-5,7,24-trien-3-trimethylsilyl derivative at 0.1 ug/mL after 48 hrs by GC-MS analysis relative to untreated control. Details: scale not given: the % may be the effect or the level left. In a few lines:
as §1

Experiment [8] has the same target. As to the kind of experiment: Inhibition of Yarrowia lipolytica 24-SMT assessed as dehydroergosterol-3-trimethylsilyl derivative at 0.1 ug/mL after 48 hrs by GC-MS analysis relative to untreated control. Details: scale not given: the % may be the effect or the level left. In a few lines: as §1
For experiment [9] the target is unchanged. As to the kind of experiment: Inhibition of Yarrowia lipolytica 24-SMT assessed as zymosterol-3-trimethylsilyl derivative level at 0.1 ug/mL after 48 hrs by GC-MS analysis relative to untreated control. Details: scale not given: the % may be the effect or the level left. Put shortly: as §1
Experiment [10] shares this target. Kind of experiment: Inhibition of Yarrowia lipolytica 24-SMT assessed as 5-dehydroepisterol-3-trimethylsilyl derivative at 0.1 ug/mL after 48 hrs by GC-MS analysis relative to untreated control. Details: scale not given: the % may be the effect or the level left. Put shortly: as §1
The target is the same in experiment [11]. Kind of experiment: Inhibition of Yarrowia lipolytica 24-SMT assessed as cholesta-5,7,24-trien-3-trimethylsilyl derivative at 0.06 ug/mL after 48 hrs by GC-MS analysis relative to untreated control. Details: scale not given: the % may be the effect or the level left. Put shortly:
as §1

The target is the same in experiment [12]. Kind of experiment: Inhibition of Yarrowia lipolytica 24-SMT assessed as lanosterol-3-trimethylsilyl derivative at 0.06 ug/mL after 48 hrs by GC-MS analysis relative to untreated control. Details: scale not given: the % may be the effect or the level left. Put shortly: as §1
For experiment [13] the target is unchanged. Kind of experiment: Inhibition of Yarrowia lipolytica 24-SMT assessed as 5-dehydroepisterol-3-trimethylsilyl derivative at 0.06 ug/mL after 48 hrs by GC-MS analysis relative to untreated control. Details: scale not given: the % may be the effect or the level left. In a few lines:
as §1

Experiment [14] has the same target. Kind of experiment: Inhibition of Yarrowia lipolytica 24-SMT assessed as dehydroergosterol-3-trimethylsilyl derivative at 0.06 ug/mL after 48 hrs by GC-MS analysis relative to untreated control. Details: scale not given: the % may be the effect or the level left. Put shortly: as §1
The target is the same in experiment [15]. Kind of experiment: Inhibition of Yarrowia lipolytica 24-sterol C-methyltransferase assessed as ergosterol-3-trimethylsilyl derivative level at 0.06 ug/mL after 48 hrs by GC-MS analysis relative to untreated control. Details: scale not given: the % may be the effect or the level left. Put shortly: as §1
For experiment [16], the system named is Yarrowia lipolytica. Kind of experiment: Antimicrobial activity against Yarrowia lipolytica by agar diffusion test. It counts as functional, organism-based. In general terms: In agar diffusion tests the substance spreads into inoculated agar from a disc or well.
Experiment [17] concerns the target T1, Sterol 24-C-methyltransferase (Yarrowia lipolytica). As to the kind of experiment: Inhibition of Yarrowia lipolytica 24-SMT assessed as zymosterol-3-trimethylsilyl derivative level at 2 ug/mL after 48 hrs by GC-MS analysis relative to untreated control. Details: scale not given: the % may be the effect or the level left. Put shortly:
as §1

For experiment [18] the target is unchanged. As to the kind of experiment: Inhibition of Yarrowia lipolytica 24-SMT assessed as dehydroergosterol-3-trimethylsilyl derivative at 2 ug/mL after 48 hrs by GC-MS analysis relative to untreated control. Details: scale not given: the % may be the effect or the level left. In a few lines:
as §1

The target is the same in experiment [19]. As to the kind of experiment: Inhibition of Yarrowia lipolytica 24-SMT assessed as cholesta-5,7,24-trien-3-trimethylsilyl derivative at 2 ug/mL after 48 hrs by GC-MS analysis relative to untreated control. Details: scale not given: the % may be the effect or the level left. In a few lines: as §1
Experiment [20] shares this target. Kind of experiment: Inhibition of Yarrowia lipolytica 24-SMT assessed as 5-dehydroepisterol-3-trimethylsilyl derivative at 2 ug/mL after 48 hrs by GC-MS analysis relative to untreated control. Details: scale not given: the % may be the effect or the level left. In a few lines:
as §1

The target is the same in experiment [21]. Kind of experiment: Inhibition of Yarrowia lipolytica 24-SMT assessed as zymosterol-3-trimethylsilyl derivative level at 0.2 ug/mL after 48 hrs by GC-MS analysis relative to untreated control. Details: scale not given: the % may be the effect or the level left. Put shortly:
as §1

The target is the same in experiment [22]. As to the kind of experiment: Inhibition of Yarrowia lipolytica 24-SMT assessed as lanosterol-3-trimethylsilyl derivative at 0.2 ug/mL after 48 hrs by GC-MS analysis relative to untreated control. Details: scale not given: the % may be the effect or the level left. In a few lines:
as §1

Experiment [23] has the same target. Kind of experiment: Inhibition of Yarrowia lipolytica 24-SMT assessed as cholesta-7,24-dien-3-trimethylsilyl derivative at 2 ug/mL after 48 hrs by GC-MS analysis relative to untreated control. Details: scale not given: the % may be the effect or the level left. Put shortly:
as §1

The term MIC denotes the least concentration at which growth counts as inhibited. Compound `CCNC[C@@H](C)[C@H]1CC[C@H]2C3=CC[C@H]4C[C@@H](O)CC[C@]4(C)[C@H]3CC[C@]12C` gave a minimum inhibitory concentration (MIC) with Yarrowia lipolytica [1] of 2 µg/mL (≈ 5.56 µM). Further, the Activity in [2] is 3.6%; in experiment [3] it was 64.7%; in [4], 3.4%; in [5], 2.8%; in [6] it was 25.5%.

With `CCCNC[C@@H](C)[C@H]1CC[C@H]2C3=CC[C@H]4C[C@@H](O)CC[C@]4(C)[C@H]3CC[C@]12C`, the Activity in experiment [7] was 48.5%; in experiment [8] it was 47.3%; in experiment [9], 0.5%; in experiment [10], 3.7%. In the experiment on Yarrowia lipolytica [1], this compound displayed an MIC of 0.25 µg/mL (≈ 0.669 µM).

Regarding `C[C@H](/C=C/c1cc[n+](C)cc1)[C@H]1CCC2C3=CCC4C[C@@H](O)CC[C@]4(C)C3CC[C@@]21C.[I-]` (stereo partly specified), the Activity in experiment [11] came out at 18.3%; in experiment [12], 0.2%; in experiment [13], 1.8%; in [14], 67.9%; in experiment [15] it was 11.8%. In addition, the minimal inhibitory concentration (MIC) against Yarrowia lipolytica [1] was found to be 0.5 µg/mL.

In the case of `C[C@H](/C=C/c1ccccn1)[C@H]1CC[C@H]2C3=CCC4C[C@@H](O)CC[C@]4(C)[C@H]3CC[C@]12C` (stereo partly specified), in the experiment with Yarrowia lipolytica [16], the MIC result is “inactive”.

Regarding `CNC[C@@H](C)[C@H]1CC[C@H]2C3=CC[C@H]4C[C@@H](O)CC[C@]4(C)[C@H]3CC[C@]12C`, the Activity was 1.6% in experiment [17], 55.4% in [18], 40.4% in experiment [19] and 2.6% in experiment [20]. Also, the minimum inhibitory concentration (MIC) against Yarrowia lipolytica [1] is greater than 2 µg/mL.

With `CCCCN(C)C[C@@H](C)[C@H]1CC[C@H]2C3=CC[C@H]4C[C@@H](O)CC[C@]4(C)[C@H]3CC[C@]12C`, the Activity was determined as 4.2% in experiment [21]; 5.6% in experiment [2]; 37.4% in [3]; 0.4% in experiment [22]; 4.2% in [5]; 48.2% in [6]. Further, the minimum inhibitory concentration (MIC) in the experiment on Yarrowia lipolytica [1] amounted to 0.5 µg/mL (≈ 1.24 µM).

On to `CCCCCCCCCCCCNC[C@@H](C)[C@H]1CC[C@H]2C3=CC[C@H]4C[C@@H](O)CC[C@]4(C)[C@H]3CC[C@]12C`, for which, in the experiment on Yarrowia lipolytica [16], the MIC result is “inactive”.

Consider `CCCC[S+](C)C[C@@H](C)[C@H]1CC[C@H]2C3=CC[C@H]4C[C@@H](O)CC[C@]4(C)[C@H]3CC[C@]12C.[I-]` (mixture of isomers), for which the minimal inhibitory concentration (MIC) against Yarrowia lipolytica [1] was greater than 2 µg/mL. Further, the Activity in experiment [18] stood at 7.8%; in experiment [19], 87.5%; in experiment [23] it was 3.5%; in experiment [20] it was 1%.

The values above are taken from ChEMBL document CHEMBL1152672, “Side chain azasteroids and thiasteroids as sterol methyltransferase inhibitors in ergosterol biosynthesis” (2009).
